This is an account of results in ChEMBL document CHEMBL1136969, “Synthesis of novel 2-alkoxy-3-amino-3-arylpropan-1-ols and 5-alkoxy-4-aryl-1,3-oxazinanes with antimalarial activity” (J Med Chem, 2009).

SMILES strings stand for the structures. pIC50: −log10 of the molar value.

Data set [1] has as its system Plasmodium falciparum. The data set is described as follows: Antiplasmodial activity after 48 hrs against chloroquine-sensitive Plasmodium falciparum D10 infected human erythrocytes by LDH reporter assay. Particulars: D10, 48 h. In kind it is functional, organism-based. In short, it runs like this:
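Asexual erythrocytic P. falciparum D10 (CQ-sensitive) kept in continuous culture (modified Trager–Jensen); growth read by parasite lactate dehydrogenase assay (modified Makler). Samples from 2 mg/mL stocks in 10% DMSO, sonicated, suspensions allowed; tested from 100 µg/mL in 2-fold serial dilutions in complete medium, 10 concentrations down to 0.2 µg/mL. Chloroquine reference from 100 ng/mL. Duplicate, one occasion; IC50 from full dose-response.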

Data set [2] deals with CHO. The experiment in a line: Cytotoxicity against CHO cells at 100 ug/mL by MTT assay. It counts as cell-based, Cricetulus griseus. Particulars: chinese hamster. (In general: Formazan colour is commonly taken as a measure of viable cells.)
The subject of data set [3] is CHO. The data set is described as follows: Cytotoxicity against CHO cells by MTT assay. In kind it is cell-based. Particulars: Cricetulus griseus. In short, it runs like this: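 MTT colorimetric growth/survival assay. Samples from 2 mg/mL stocks in 10% methanol or 10% DMSO, suspensions allowed, stored at -20 °C; 10-fold serial dilutions in complete medium, six concentrations. Emetine reference from 100 µg/mL down to 0.001 µg/mL. Triplicate, one occasion; IC50 by nonlinear dose-response curve fitting.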

Data set [4] is described as follows: Selectivity index, ratio of IC50 for CHO cells to IC50 for chloroquine-sensitive Plasmodium falciparum D10. In kind it is toxicity, cell-based. Particulars: hamster, read-out: Ratio IC50.

Take `CCN(CC)CCCC(C)Nc1ccnc2cc(Cl)ccc12` (centres undefined) [CHLOROQUINE]: the 90% effect level in data set [1] (IC90) was put at 0.067 µM.

With `OC[C@H](OCc1ccccc1)[C@@H](NCc1ccccc1)c1ccccc1Br` (relative stereo), in data set [1], the pIC50 is 4.98 and it took 43.1 µM to reach the 90% level (IC90). In addition, the Activity entry in data set [2] is listed as “Non-toxic”.

For the compound `CCCN[C@@H](c1cccc(OC)c1)[C@H](CO)Oc1ccccc1`, in data set [1], the pIC50 is 4.60 and the IC90 was 102 µM.

In turn, `CC[C@H]1CN2CCc3cc(OC)c(OC)cc3[C@@H]2C[C@@H]1C[C@H]1NCCc2cc(OC)c(OC)cc21` [EMETINE] gave a pIC50 in data set [3] of 6.97.

In data set [1], `Brc1ccccc1[C@@H]1[C@H](OCc2ccccc2)COCN1Cc1ccccc1` (relative stereo) gave a pIC50 of 4.85 and an IC90 of 38.6 µM. For the same compound, the Activity result in data set [2] is given as “Non-toxic”.

Consider `CC(C)N[C@@H](c1ccccc1)[C@H](CO)OCc1ccccc1` (relative stereo), for which, in data set [1], the pIC50 is 4.34 and the IC90 stood at 165 µM.

In data set [1], `Fc1ccccc1[C@@H]1[C@H](Oc2ccccc2)COCN1Cc1ccccc1` (relative stereo) showed a pIC50 of 4.77 and an IC90 of 118 µM. Besides, the Activity entry in data set [2] is “Non-toxic”.

Regarding `Cc1ccc([C@@H]2[C@H](OCc3ccccc3)COCN2CC(C)C)cc1` (relative stereo), the pIC50 in data set [1] is 4.52.

In the case of `CCCN1COC[C@@H](Oc2ccccc2)[C@H]1c1ccc(OC)cc1`, in data set [1], the pIC50 is 4.06.

With `CC(C)N1COC[C@@H](OCc2ccccc2)[C@H]1c1ccccc1` (relative stereo), in data set [1], the pIC50 was 4.18.

As for `CCCN[C@@H](c1ccc(C)cc1)[C@H](CO)Oc1ccccc1`, the pIC50 in data set [1] was 4.86; in data set [3] it was 3.49. Moreover, in data set [1], the IC90 amounted to 252 µM. In data set [4], the selectivity ratio amounted to 23.8.

For `CCCN1COC[C@@H](Oc2ccccc2)[C@H]1c1ccc(C)cc1` (relative stereo), in data set [1], the pIC50 is 3.89.

On to `Clc1ccc([C@@H]2[C@H](OCc3ccccc3)COCN2c2ccccc2)cc1` (relative stereo), for which, in data set [1], the pIC50 was 4.71 and the IC90 came to 138 µM.

Take `OC[C@H](OCc1ccccc1)[C@H](Nc1ccccc1)c1ccc(Cl)cc1` (relative stereo): in data set [1], the pIC50 was 5.20 and the IC90 is 12.5 µM. The Activity result in data set [2] is “Non-toxic”.

In data set [1], `CCCN[C@@H](c1ccc(OC)cc1)[C@H](CO)Oc1ccccc1` showed a pIC50 of 4.78 and an IC90 of 47.8 µM. In data set [3], this compound gave a pIC50 of 3.84. Besides, in data set [4], the selectivity ratio was determined as 8.8.

`CCCN1COC[C@@H](Oc2ccccc2)[C@H]1c1ccccc1` (relative stereo): the pIC50 in data set [1] is 4.07.

For `OC[C@H](Oc1ccccc1)[C@@H](NCc1ccccc1)c1ccccc1F` (relative stereo), in data set [1], the pIC50 is 4.60 and the IC90 is 223 µM.

With `COc1cccc([C@@H](NC2CCCCC2)[C@H](CO)OC)c1` (relative stereo), the pIC50 in data set [1] was 3.76.

In the case of `CCCN[C@@H](c1ccccc1)[C@H](CO)Oc1ccccc1`, the pIC50 in data set [1] is 4.07.

Compound `CO[C@@H]1COCN(C(C)(C)C)[C@@H]1c1ccc(C)cc1` (relative stereo) gave a pIC50 in data set [1] of 3.92.

For `Cc1ccc([C@@H]([C@H](CO)OCc2ccccc2)N(C)CC(C)C)cc1` (relative stereo), the pIC50 in data set [1] was 4.09.

In data set [1], `Cc1ccc([C@H](NCC(C)C)[C@H](CO)OCc2ccccc2)cc1` (relative stereo) gave a pIC50 of 4.82 and an IC90 of 70.8 µM. The pIC50 in data set [3] was 3.84. In data set [4], the selectivity ratio stood at 9.4.

In data set [1], `COc1cccc([C@@H]2[C@H](OC)COCN2C2CCCCC2)c1` (relative stereo) gave a pIC50 of 4.37.

By IC90 is commonly meant the concentration needed for an effect of 90%. In general, pIC50 refers to the negative decadic logarithm of the IC50, by convention in mol/L.
